Data on four compounds can be found in ChEMBL document CHEMBL1938233, “2-Oxo-N-aryl-1,2,3,4-tetrahydroquinoline-6-sulfonamides as activators of the tumor cell specific M2 isoform of pyruvate kinase” (Bioorg Med Chem Lett, 2011).

The structures appear in SMILES notation. Calls of active or inactive are those of the source. No cut-off for these calls is given here. Some results are limits rather than exact numbers.

Broadly, the EC50 is the concentration that produces a half-maximal response. What is called Papp A→B is the apparent permeability from the apical to the basolateral side of a cell layer. By Papp B→A is commonly meant the apparent permeability from the basolateral to the apical side of a cell layer. As a reminder, the Emax is the greatest response seen or fitted, relative to the assay's reference.

In one data set the test system is Liver microsomes. As to the kind of experiment: Half life in human liver microsomes at 2 uM after 2 mins by LC/MS/MS analysis. Format: ADME, Microsome.
Data set [1] addresses Pyruvate kinase PKLR (Homo sapiens) (UniProt P30613). As to the kind of experiment: Activation of PKLR assessed as ATP product formation at 57.5 uM after 1 hr by luminescent pyruvate kinase-luciferase coupled assay.
The target in data set [2] is T1, Pyruvate kinase PKM (Homo sapiens, UniProt P14618). As to the kind of experiment: Activation of human PKM2 assessed as ATP product formation after 1 hr by luminescent pyruvate kinase-luciferase coupled assay. A digest of the protocol:
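Luminescent pyruvate kinase–luciferase coupled assay. AC50 is the mean of three separate experiments. Maximum response is % activation at 57 μM compound, normalized as described in the supporting information.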
Target sequence in this assay (P14618 whole entry): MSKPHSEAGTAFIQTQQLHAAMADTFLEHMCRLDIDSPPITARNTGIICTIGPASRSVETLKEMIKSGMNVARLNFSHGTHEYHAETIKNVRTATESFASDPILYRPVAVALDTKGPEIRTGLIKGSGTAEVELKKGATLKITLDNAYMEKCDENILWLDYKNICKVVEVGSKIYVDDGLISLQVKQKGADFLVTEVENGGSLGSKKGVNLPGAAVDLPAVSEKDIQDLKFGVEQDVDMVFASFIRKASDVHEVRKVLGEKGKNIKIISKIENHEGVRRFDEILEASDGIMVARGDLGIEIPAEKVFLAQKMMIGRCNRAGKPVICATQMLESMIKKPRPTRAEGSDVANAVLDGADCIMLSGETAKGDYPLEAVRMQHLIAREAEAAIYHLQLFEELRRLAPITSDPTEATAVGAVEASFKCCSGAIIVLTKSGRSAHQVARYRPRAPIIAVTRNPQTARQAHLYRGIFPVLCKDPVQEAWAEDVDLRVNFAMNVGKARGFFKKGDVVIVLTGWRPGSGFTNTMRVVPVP

For the next data set, the system named is Caco-2. As to the kind of experiment: Efflux ratio of permeability from basolateral to apical side over apical to basolateral side in human Caco2 cells at pH 7.4 after 2 hrs by LC/MS/MS analysis. The settings on record: caco-2, pH 7.4, 2 h. In general terms: Caco-2 cells form a polarised layer with tight junctions and transporters.
The test system of the next data set is Liver. As to the kind of experiment: Half life in mouse liver microsomes at 2 uM after 2 mins by LC/MS/MS analysis. Format: ADME, Microsome. On the technique in general: Liver microsomes are a subcellular fraction often used to study metabolism.
Data set [3] in a line: Apparent permeability from apical to basolateral side of human Caco2 cells at pH 7.4 after 2 hrs by LC/MS/MS analysis. It counts as ADME, cell-based. The conditions noted are these: Caco-2, pH 7.4.
Data set [4] in a line: Apparent permeability from basolateral to apical side of human Caco2 cells at pH 7.4 after 2 hrs by LC/MS/MS analysis. Format: ADME, cell-based. The conditions noted are these: Caco-2, pH 7.4.
Data set [5] can be described thus: Aqueous kinetic solubility of the compound in PBS buffer. Format: physicochemical.
Data set [6] concerns the target T1, Pyruvate kinase PKM. Briefly: Activation of human PKM2 assessed as ATP product formation at 57 µM after 1 hr by luminescent pyruvate kinase-luciferase coupled assay.
Target sequence in this assay (P14618 2-531 limits assumed): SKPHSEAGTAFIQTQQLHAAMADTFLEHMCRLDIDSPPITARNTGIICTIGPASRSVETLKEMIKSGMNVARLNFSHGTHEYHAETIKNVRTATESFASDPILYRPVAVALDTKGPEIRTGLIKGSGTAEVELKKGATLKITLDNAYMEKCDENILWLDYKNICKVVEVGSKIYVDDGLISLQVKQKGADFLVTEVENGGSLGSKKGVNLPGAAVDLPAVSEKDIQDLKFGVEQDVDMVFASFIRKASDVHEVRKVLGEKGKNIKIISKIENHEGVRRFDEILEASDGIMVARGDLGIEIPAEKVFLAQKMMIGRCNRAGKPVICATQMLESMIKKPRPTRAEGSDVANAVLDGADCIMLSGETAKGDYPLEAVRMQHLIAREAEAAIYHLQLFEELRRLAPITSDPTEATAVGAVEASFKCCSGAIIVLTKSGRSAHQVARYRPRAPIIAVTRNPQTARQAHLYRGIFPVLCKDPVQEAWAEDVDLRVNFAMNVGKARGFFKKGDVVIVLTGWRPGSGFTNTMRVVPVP
Data set [7] addresses T1, Pyruvate kinase PKM. As to the kind of experiment: Activation of human PKM2 assessed as effect on Km of ADP at 10 uM by after 6 mins by fluorescent pyruvate kinase-lactate dehydrogenase coupled assay. The method, boiled down: (§1)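 PK–LDH coupled kinetic assay run at about 22 °C with 10 nM PKM2, 200 mM KCl and 15 mM MgCl2. Either ADP or PEP was held at 4.0 mM while the other substrate was varied. Initial velocity (pmol/min) was measured with and without compound at 10 μM.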
Target sequence in this assay (P14618 2-531 limits assumed): as above

Data set [8] deals with T1, Pyruvate kinase PKM. As to the kind of experiment: Activation of human PKM2 assessed as reduction in Km for PEP at 10 uM by after 6 mins by fluorescent pyruvate kinase-lactate dehydrogenase coupled assay. The method, boiled down: as §1
Target sequence in this assay (P14618 2-531 limits assumed): as above

Chain of Pyruvate kinase PKLR (Homo sapiens) (P30613 whole entry, looked up): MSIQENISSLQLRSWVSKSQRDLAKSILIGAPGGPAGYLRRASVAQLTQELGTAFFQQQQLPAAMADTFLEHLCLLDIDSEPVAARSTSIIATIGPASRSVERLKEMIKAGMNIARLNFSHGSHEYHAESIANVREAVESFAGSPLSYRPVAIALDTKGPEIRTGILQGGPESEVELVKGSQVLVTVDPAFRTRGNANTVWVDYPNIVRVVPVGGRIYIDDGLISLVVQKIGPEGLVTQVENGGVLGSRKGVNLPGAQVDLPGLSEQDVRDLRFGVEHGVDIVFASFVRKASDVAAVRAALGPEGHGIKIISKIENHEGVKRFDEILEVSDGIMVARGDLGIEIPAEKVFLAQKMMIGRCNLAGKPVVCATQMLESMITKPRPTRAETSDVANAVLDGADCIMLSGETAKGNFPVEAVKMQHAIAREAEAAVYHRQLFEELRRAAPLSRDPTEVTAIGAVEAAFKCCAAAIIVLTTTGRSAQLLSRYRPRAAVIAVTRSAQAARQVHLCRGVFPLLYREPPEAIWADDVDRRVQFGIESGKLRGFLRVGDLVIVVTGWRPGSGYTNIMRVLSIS

Regarding `Cc1ccc(NS(=O)(=O)c2ccc3c(c2)CCC(=O)N3)cc1C`, the figures for the t1/2 with Liver microsomes and in the data set with Liver were 6 min and 17.3 min, respectively. The Activity in data set [1] was less than 25%. In addition, the EC50 at Pyruvate kinase PKM [2] was 790 nM. In the data set on Caco-2, the Ratio is reported as 0.82. In addition, in [3], the Papp A→B at 2 h amounted to 14.9 ×10⁻⁶ cm/s. Further, the Papp B→A at 2 h in data set [4] amounted to 12.2 ×10⁻⁶ cm/s.
`Cc1ccc(NS(=O)(=O)c2cc3c(cc2NC(C)CO)NC(=O)CC3)cc1C` (racemic) yielded a Kinetic_solubility in [5] greater than 120 µM. Also, the EC50 at Pyruvate kinase PKM [2] came to 230 nM. Further, the Emax on Pyruvate kinase PKM [6] turned out to be 124%.
Regarding `O=C1CCc2cc(S(=O)(=O)Nc3ccc(F)c(Cl)c3)c(F)cc2N1`, the t1/2 with Liver microsomes was determined as 277.2 min; in the data set on Liver it was 117.5 min. Moreover, in data set [1], the Activity was less than 25%. The EC50 at Pyruvate kinase PKM [2] was found to be 90 nM. For the same compound, in the data set on Caco-2, the Ratio is on record as 0.84. The outcome at Pyruvate kinase PKM [7] was inactive. For the same compound, in data set [3], the Papp A→B at 2 h turned out to be 9.38 ×10⁻⁶ cm/s. The outcome at Pyruvate kinase PKM [8] was Active. In addition, the Papp B→A at 2 h in data set [4] was 7.91 ×10⁻⁶ cm/s. Further, on Pyruvate kinase PKM [6], the Emax came to 88%.
As for `Cc1ccc(NS(=O)(=O)c2cc3c(cc2N[C@@H](C)CO)NC(=O)CC3)cc1Cl`, the t1/2 worked out at 30.4 min in the data set on Liver microsomes and 22.9 min in the data set on Liver. The Activity in data set [1] is less than 25%. The EC50 on Pyruvate kinase PKM [2] was determined as 60 nM. In the data set with Caco-2, the Ratio is on record as 10.51. Also, in [3], the Papp A→B at 2 h was found to be 1.13 ×10⁻⁶ cm/s. The Papp B→A at 2 h in [4] is 11.9 ×10⁻⁶ cm/s. Also, the Emax at Pyruvate kinase PKM [6] came out at 96%.
